Source: PubChem BioAssay
The entries come from a sample that favours hits as a whole.
INS promoter act: TRM-6 insulin promoter activation. TRM-6 cells, insulin promoter eGFP reporter, imaging; plate-scaled: unstimulated 0, stimulated control 100. activation, % at 2 µM. 130,000 compounds, 0.81% hits;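 active = activation at 2 µM above a set limit, confirmed on inspection of the cell images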;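 note: share of cells whose green reporter signal exceeds an intensity cutoff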
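material = TRM-6 human fetal islet cells, insulin promoter–eGFP reporter | input = 1,000 TRM-6 cells seeded per well | benchmarks = stimulated versus unstimulated wells as plate controls | measured by = automated fluorescence imaging of paraformaldehyde-fixed, Hoechst-counterstained cells, green channel | schedule = compound exposure 48 h, 37 °C | reagent = tamoxifen at 0.75 µM added at seeding for reporter induction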
Active calls of the source: *.

SMILES	INS promoter act
Cc1ccc(NC(=O)C2CCCN2C(=O)Oc2ccccc2)cc1C (stereo not given)	0
Cc1cc(C)n(-c2nc3ccccc3nc2N2CCN(C(=O)c3ccc(Cl)cc3)CC2)n1	-5
COc1ccc(/C=C2\SC(=NCc3ccccc3)N(Cc3ccccc3)C2=O)cc1OC	9
COC(=O)C(Cc1cnc(Cl)s1)(C(=O)OC)c1ccc([N+](=O)[O-])cc1	536*
CN1/C(=C\C=Nc2ccc3ccccc3c2)C(C)(C)c2ccccc21	6
C=CCc1ccc(OCCCCN2CC(C)CC(C)C2)c(OC)c1 (stereo not given)	-8
COc1cccc(N2CCN(C(=O)C3C4C=CC5(CN(Cc6ccccc6Cl)C(=O)C35)O4)CC2)c1 (stereo not given)	-3
O=C(NCCN1CCN(c2ccccc2)CC1)C1CCN(S(=O)(=O)N2CCOCC2)CC1	0
O=C(Nc1ccc(N2CCOCC2)cc1)c1ccccc1SCC(=O)N1CCCC1	0
COc1ccc(OC)c(C(=O)c2ccccc2)c1	-81
O=C1NC2(CCCCC2)C(=O)N1CCS(=O)(=O)Oc1ccccc1	-3
O=C(CSc1nnc(-c2cccnc2)n1Cc1ccco1)NCc1ccc2c(c1)OCO2	285*
COc1ccc(C(=O)Nc2ccc3c4c(cccc24)CC3)cc1	-100
O=C(NC1=NCCS1)c1cc(-c2cccc(Br)c2)nc2ccccc12	0
COc1ccc(C(C)=O)cc1CSc1nc2cc(Cl)ccc2o1	-74
O=C(c1cc(Sc2cccc(Cl)c2)nc2ccccc12)N1CCN(c2ccccn2)CC1	136
Cc1ccc(CN2CCN(C(=O)c3ccco3)CC2)cc1	422*
Nc1nonc1C(=O)NCCN=Cc1cc(Cc2ccccc2)cc(Br)c1O	114
Cc1ccc(C)c2c1cc(C)c1nnc(SCC(=O)c3cccs3)n12	-3
Cn1nnc2cc(C(=O)N3CCN(c4ccccc4)CC3)ccc21	105
Cc1cc([N+](=O)[O-])nn1CC(=O)NCc1cccs1	0
COC(=O)CN1C(=O)S/C(=C/c2ccc(N3CCCCC3)o2)C1=O	184*
CC(C)(C)c1ccc(-c2n[nH]c(=S)n2/N=C/c2ccncc2)cc1	-8
CCN(CCCNC(=O)CCCOc1cc(=O)n(C)c2ccccc12)Cc1ccccc1	0
O=C(CCn1cnc2ccccc2c1=O)Nc1nc2c(s1)CCCC2	510*
SMILES	INS promoter act
CCC(NC(=O)COc1ccc([N+](=O)[O-])cc1)c1ccccc1 (stereo not given)	-67
O=[N+]([O-])c1cccc(/C=N/Nc2nc(N3CCCCC3)nc(N3CCCCC3)n2)c1	-71
CCC(NS(=O)(=O)c1cn(C)nc1C)c1ccccc1 (stereo not given)	-5
COc1ccc(C(=O)N2CCC(C(=O)O)CC2)cc1	-6
O=C(Nc1ccccc1N1CCOCC1)c1ccc2c(c1)OCO2	367*
CCCc1cc(=O)[nH]c(SCc2cccnc2)n1	342
CCOc1ccc(OCC)c(S(=O)(=O)NCc2cccnc2)c1	-5
COc1cc2c(cc1NC(=O)CSCC(=O)O)oc1ccccc12	-7
CCC(C)OC(=O)C1=C(C)OC23OC(N)=C(C#N)C12C(=O)c1ccccc13 (stereo not given)	194
CCOC(=O)/C(C#N)=C1/C=CN(C)C=N1	0
COc1ccc(N2CCN(c3ncccn3)CC2)cc1	-8
O=[N+]([O-])c1ccccc1CSc1nc2ccccc2o1	0
CCOC(=O)N1CCN(C(=O)CN(C)S(=O)(=O)c2ccc3c(c2)C(C)(C)C(=O)N3C)CC1	0
O=C(Nc1ccccc1)NC1CC2CCC(C1)N2Cc1nnnn1Cc1ccc2c(c1)OCO2 (stereo not given)	0
CCOC(=O)N1CCN(C(=O)c2oc3ccc(S(=O)(=O)N4CCCCCC4)cc3c2C)CC1	5
O=[N+]([O-])c1cc(C(F)(F)F)ccc1N1CCN(S(=O)(=O)c2ccc3ccccc3c2)CC1	-6
O=S(=O)(c1ccccc1)N1CCN(c2nc3ccccc3s2)CC1	3
CC(C)Cn1c(SCC(=O)N2CCCCC2)nc2ccccc2c1=O	269
CN(C(=O)CSc1nc(-c2ccccc2)cn1N)C(c1ccccc1)c1ccccc1	82*
COC(=O)c1ccc(N2C(=O)CC(N(C)CCc3ccc(OC)c(OC)c3)C2=O)cc1 (stereo not given)	10
CC(C)(C)NC(=O)CSc1nncn1NCc1ccccc1	0
CC1CCCCN1CCCNC(=O)c1ccc2c(=O)n(CCc3ccccc3)c(=O)[nH]c2c1 (stereo not given)	0
CCN1CCN(c2nc(Nc3cccc(C)c3)nc(N)c2[N+](=O)[O-])CC1	8
O=C(NCc1ccccn1)c1cc(-c2ccc(Br)cc2)nc2ccccc12	7
CC(C)Oc1ccc(/C(O)=C2/C(=O)C(=O)N(Cc3cccnc3)C2c2ccco2)cc1 (stereo not given)	-4
SMILES	INS promoter act
N#Cc1ccccc1NC1=CC(=O)CCC1	0
Cc1ccc(NC(=O)C2CCN(S(=O)(=O)c3c(C)[nH]c(=O)[nH]c3=O)CC2)cc1	7
O=S(=O)(c1ccc(F)c(F)c1F)N1CCN(C(=S)Nc2ccccc2)CC1	324*
CC1=NN(C(=O)CCc2ccccc2)C(c2ccccc2)C1 (stereo not given)	-9
Cc1sc(NC(=O)CN2CCOCC2)c(C(=O)c2ccccc2)c1C	75*
CCn1cc(-c2cc(C(=O)O)c3ccccc3n2)cn1	0
CCN(CC)C1=CC2=CC(=C(C#N)C#N)CCC2CC1 (stereo not given)	525*
COC(=O)c1ccc(CSc2nnc(CNC(=O)c3cccs3)o2)o1	-7
O=C1CCC([N+](=O)[O-])C(c2ccccc2Cl)N1 (stereo not given)	79*
CCOC(=O)c1ccc(NC(=O)CCOc2ccc(OC)cc2)cc1	7
CC(c1ccon1)N(C)Cc1c(C(=O)N(C)Cc2ccccc2)nc2ccccn12 (stereo not given)	-4
O=C(NCCCN1CCCC1=O)C1CCN(S(=O)(=O)N2CCOCC2)CC1	131
OC1CCCN(CC(O)c2ccccc2)C1 (stereo not given)	0
O=C(NCc1ccc2c(c1)OCO2)C1(S(=O)(=O)c2ccccc2)CC1	-93
COc1ccc(F)cc1S(=O)(=O)NC1CCCC1	83*
CC(C)OC(=O)CN1C(=O)S/C(=C/c2ccc(N3CCCCC3)o2)C1=O	170*
CCC(=O)Nc1ccc(C(=O)CSc2nc3ccccc3[nH]2)cc1	-60
CSc1ccc(Cl)c(C(=O)OCC(=O)N2CCOCC2)c1	7
O=C(Nc1cccc(-c2cnc3ccccc3n2)c1)c1cccc(NC(=O)c2ccco2)c1	7
COc1cc2c(cc1NC(=O)COc1ccc3ccccc3c1)oc1ccccc12	-7
CC(C(=O)c1c[nH]c(C(N)=O)c1)c1ncc(C(F)(F)F)cc1Cl (stereo not given)	-9
CCOC(=O)C1(CC2CC2)CCN(Cc2ccc(OC)cc2F)CC1	5
O=c1c2ccccc2c(/C=N/c2ncn[nH]2)c(O)n1Cc1ccccc1	-71
CCN1CCCC1CNS(=O)(=O)c1ccc(C(=O)Nc2ccccc2)cc1 (stereo not given)	500*
COc1cc(NC(=O)Cc2ccccc2OC)cc(OC)c1	435*
CCC1=Nc2cc(C(=O)NCCCOC(C)C)ccc2Sc2ccccc21	110*
